Experimental findings from article PMC3535268 (Journal of neuroscience methods, 2011) are described below.

Structures are written as SMILES. Like-named read-outs stand apart in the source and are kept apart here.

As usually defined, the IC50 is the concentration at which inhibition is half-maximal. Low readings indicate greater potency in that assay, high ones weaker potency in that assay.

Assay type in all cases: biochemical, Fischer 344 rats
Assay [1] has as its system Complex II dependent oxygen consumption. As to conditions: log dose response; no observed differences across brain regions. In a few lines:
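Brain regions dissected from 16-week male rats; mitochondria purified by differential centrifugation, nitrogen disruption at 1200 psi and Ficoll gradient. Wells got 2.5 or 5 μg protein, were spun 200 × g, and were overlaid with respiration buffer pH 7.2 at 37 °C. […] 5–6 rats/group; two-way ANOVA.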

A further assay deals with Mitochondrial Complex I (Rattus norvegicus, UniProt P03889+Q641Y2). Description: Mitochondrial Complex I enzyme activity assay.
Assay [2] relates to Complex I driven oxygen consumption. As to conditions: cortical mitochondria. In a few lines:
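Cortical mitochondria were isolated by differential centrifugation, nitrogen bomb and Ficoll purification, then seeded on XF24 plates in respiration buffer (mannitol/sucrose/BSA/HEPES/MgCl/KH2PO4, pH 7.2, 37 °C). A modified protocol repeatedly measured O2 consumption in the same well after injecting low rotenone (10 fM, 10 pM, 10 nM; diluted in ethanol). 5–6 rats/group; two-way ANOVA with post hoc tests.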

Sequence of Mitochondrial Complex I (Q641Y2 34-463): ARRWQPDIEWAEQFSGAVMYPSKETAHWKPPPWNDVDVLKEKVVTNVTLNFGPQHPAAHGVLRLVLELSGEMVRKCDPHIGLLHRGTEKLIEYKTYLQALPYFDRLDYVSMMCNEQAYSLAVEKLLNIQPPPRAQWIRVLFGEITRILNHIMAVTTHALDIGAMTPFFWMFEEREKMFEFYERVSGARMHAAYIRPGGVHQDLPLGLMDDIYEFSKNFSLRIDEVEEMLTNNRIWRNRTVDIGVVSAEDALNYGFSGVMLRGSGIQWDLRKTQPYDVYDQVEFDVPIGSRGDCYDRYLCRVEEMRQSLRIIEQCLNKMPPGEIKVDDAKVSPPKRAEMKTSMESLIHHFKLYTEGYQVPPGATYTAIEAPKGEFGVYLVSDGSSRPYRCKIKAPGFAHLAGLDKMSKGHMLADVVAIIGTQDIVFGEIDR
Sequence of Mitochondrial Complex I (P03889 whole entry): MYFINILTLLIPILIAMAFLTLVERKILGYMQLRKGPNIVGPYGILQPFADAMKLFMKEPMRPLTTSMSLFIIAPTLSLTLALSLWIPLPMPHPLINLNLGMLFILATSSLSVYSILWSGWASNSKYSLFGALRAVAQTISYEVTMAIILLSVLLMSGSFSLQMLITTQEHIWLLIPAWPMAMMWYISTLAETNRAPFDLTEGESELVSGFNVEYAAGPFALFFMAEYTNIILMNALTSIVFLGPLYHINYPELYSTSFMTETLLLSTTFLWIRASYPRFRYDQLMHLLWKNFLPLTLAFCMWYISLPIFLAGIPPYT

Consider `O=C(O)CC(=O)O` [malonate], for which the “effect on mitochondrial driven oxygen consumption (Complex II)” value in assay [1] is given as “dose dependent decrease”.
For `C=C(C)[C@H]1Cc2c(ccc3c2O[C@@H]2COc4cc(OC)c(OC)cc4[C@@H]2C3=O)O1` [rotenone], at Mitochondrial Complex I, the IC50 was in the range of 0.163 to 0.238 nM. Moreover, the “effect on mitochondrial oxygen consumption” value in assay [2] (10 pM rotenone, up to 8 min following exposure) is given as “did not result in any reduction in oxygen consumption”; in assay [2] (10 nM rotenone) it was “significant reduction in mitochondrial oxygen consumption immediately following exposure”; in assay [2] (10 fM rotenone), “no reduction in oxygen consumption”.
